Measurements reported in ChEMBL document CHEMBL4325893, “Synthesis and antibacterial profiles of targeted triclosan derivatives” (2019).
≈ marks a conversion by molar mass, not a printed value.

Columns and labels:
Escherichia coli [1] = test: Antibacterial activity against Escherichia coli OCC 122 after 18 hrs; assay type: functional; conditions: OCC 122, 18 h
In short: (§1)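 Broth microdilution in Nutrient Broth No. 2; stocks in ethanol diluted to 0.01–128 µg/ml (triclosan) or 0.25–256 µg/ml (glycosides). Overnight 37 °C NB2 cultures diluted 1 in 10^4 in saline and added to the dilutions. Incubation at 37 °C with agitation, OD read every 15 min; MIC is the lowest concentration preventing any OD rise after 18 h.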

[2] = Antibacterial activity against Salmonella enterica subspecies enterica serotype Pullorum OCC 273 after 18 hrs; assay type: functional, Salmonella enterica subsp. enterica serovar Pullorum; conditions: OCC 273, 18 h; in short: as §1
Bacillus cereus = test: Antibacterial activity against Bacillus cereus ATCC 14579 after 18 hrs; assay type: functional; conditions: ATCC 14579, 18 h; in short: as §1
[3] = Antibacterial activity against Salmonella enterica subspecies enterica serotype Infantis OCC 2133 after 18 hrs; assay type: functional, Salmonella enterica subsp. enterica serovar Infantis; conditions: OCC 2133, 18 h; in short: as §1
Salmonella typhimurium = test: Antibacterial activity against Salmonella enterica subspecies enterica serotype typhimurium ATCC 14028 after 18 hrs; assay type: functional, Salmonella enterica subsp. enterica serovar Typhimurium; conditions: ATCC 14028, 18 h; in short: as §1
[4] = Antibacterial activity against Salmonella enterica subspecies enterica serotype Poona NCTC 4840 after 18 hrs; assay type: functional, Salmonella enterica subsp. enterica serovar Poona; conditions: NCTC 4840, 18 h; in short: as §1
Enterococcus faecalis [5] = test: Antibacterial activity against Enterococcus faecalis ATCC 29212 after 18 hrs; assay type: functional; conditions: ATCC 29212, 18 h; in short: as §1
Bacillus subtilis = test: Antibacterial activity against Bacillus subtilis NCTC 10073 after 18 hrs; assay type: functional; conditions: NCTC 10073, 18 h; in short: as §1
Citrobacter freundii = test: Antibacterial activity against Citrobacter freundii 8090 after 18 hrs; assay type: functional; conditions: Citrobacter freundii, 8090, 18 h; in short: as §1
Staphylococcus aureus [6] = test: Antibacterial activity against Staphylococcus aureus ATCC 9144 after 18 hrs; assay type: functional; conditions: ATCC 9144, 18 h; in short: as §1
Klebsiella aerogenes [7] = test: Antibacterial activity against Enterobacter aerogenes ATCC 13048 after 18 hrs; assay type: functional; conditions: ATCC 13048, 18 h; in short: as §1
Streptococcus pyogenes = test: Antibacterial activity against Streptococcus pyogenes ATCC 19615 after 18 hrs; assay type: functional; conditions: ATCC 19615, 18 h
In short: (§2)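 Broth microdilution in Nutrient Broth No. 2. Ethanol stocks were diluted in broth to 0.01–128 µg/ml for triclosan and 0.25–256 µg/ml for glycosides. Overnight 37°C NB2 cultures were diluted 1 in 10^4 in saline and added to the wells. Plates were incubated at 37°C with OD read every 15 min after agitation. MIC was the lowest concentration giving no OD increase at 18 h.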

Streptococcus viridans = test: Antibacterial activity against Streptococcus viridans OCC 234 after 18 hrs; assay type: functional; conditions: OCC 234, 18 h; in short: as §2
Cronobacter sakazakii = test: Antibacterial activity against Cronobacter sakazakii 29544 after 18 hrs; assay type: functional; conditions: Cronobacter sakazakii, 29544, 18 h; in short: as §1
Enterococcus faecium = test: Antibacterial activity against Enterococcus faecium ATCC 19434 after 18 hrs; assay type: functional; conditions: ATCC 19434, 18 h; in short: as §1
Staphylococcus aureus [8] = test: Antibacterial activity against Staphylococcus aureus NCTC 13758 after 18 hrs; assay type: functional; conditions: NCTC 13758, 18 h; in short: as §1
Streptococcus pneumoniae = test: Antibacterial activity against Streptococcus pneumoniae 6305 after 18 hrs; assay type: functional; conditions: Streptococcus pneumoniae, 6305, 18 h; in short: as §2
Serratia marcescens = test: Antibacterial activity against Serratia marcescens OCC 217 after 18 hrs; assay type: functional; conditions: OCC 217, 18 h; in short: as §1
Klebsiella aerogenes [9] = test: Antibacterial activity against Klebsiella aerogenes NCTC 8167 after 18 hrs; assay type: functional; conditions: NCTC 8167, 18 h; in short: as §1
Staphylococcus aureus [10] = test: Antibacterial activity against Staphylococcus aureus OCC 106 after 18 hrs; assay type: functional; conditions: OCC 106, 18 h; in short: as §1
Staphylococcus aureus [11] = test: Antibacterial activity against Staphylococcus aureus OCC 104 after 18 hrs; assay type: functional; conditions: OCC 104, 18 h; in short: as §1
Escherichia coli [12] = test: Antibacterial activity against Escherichia coli ATCC 11775 after 18 hrs; assay type: functional; in short: as §1
Aeromonas hydrophila = test: Antibacterial activity against Aeromonas hydrophila OCC 778 after 18 hrs; assay type: functional; conditions: OCC 778, 18 h; in short: as §1
Proteus vulgaris = test: Antibacterial activity against Proteus vulgaris OCC 195 after 18 hrs; assay type: functional; conditions: OCC 195, 18 h; in short: as §1
Escherichia coli [13] = test: Antibacterial activity against Escherichia coli ATCC 8739 after 18 hrs; assay type: functional; conditions: ATCC 8739, 18 h; in short: as §1
Escherichia coli [14] = test: Antibacterial activity against Escherichia coli 700728 after 18 hrs; assay type: functional; conditions: Escherichia coli, 700728, 18 h; in short: as §1
[15] = system: Staphylococcus epidermidis; test: Antibacterial activity against Staphylococcus epidermidis ATCC 14990 after 18 hrs; assay type: functional; conditions: ATCC 14990, 18 h; in short: as §1
Enterococcus faecalis [16] = test: Antibacterial activity against Enterococcus faecalis ATCC 33186 after 18 hrs; assay type: functional; conditions: ATCC 33186, 18 h; in short: as §1
Escherichia coli [17] = test: Antibacterial activity against Escherichia coli ATCC 25922 after 18 hrs; assay type: functional; conditions: ATCC 25922, 18 h; in short: as §1

MIC (Escherichia coli [1]): 16 to 64 µg/mL (≈ 35.4 to 142 µM)
MIC [2]: 32 to 64 µg/mL (≈ 70.8 to 142 µM)
MIC (Bacillus cereus): > 256 µg/mL
MIC [3]: 32 to 64 µg/mL (≈ 70.8 to 142 µM)
MIC (Salmonella typhimurium): 32 to 64 µg/mL (≈ 70.8 to 142 µM)
MIC [4]: 32 to 64 µg/mL (≈ 70.8 to 142 µM)
MIC (Enterococcus faecalis [5]): > 256 µg/mL
MIC (Bacillus subtilis): 256 µg/mL (≈ 567 µM)
MIC (Citrobacter freundii): 64 µg/mL (≈ 142 µM)
MIC (Staphylococcus aureus [6]): 8 to 16 µg/mL (≈ 17.7 to 35.4 µM)
MIC (Klebsiella aerogenes [7]): 128 µg/mL (≈ 283 µM)
MIC (Streptococcus pyogenes): 256 µg/mL (≈ 567 µM)
MIC (Streptococcus viridans): > 256 µg/mL
MIC (Cronobacter sakazakii): 128 µg/mL (≈ 283 µM)
MIC (Enterococcus faecium): > 256 µg/mL
MIC (Staphylococcus aureus [8]): 8 to 16 µg/mL (≈ 17.7 to 35.4 µM)
MIC (Streptococcus pneumoniae): 128 µg/mL (≈ 283 µM)
MIC (Serratia marcescens): > 256 µg/mL
MIC (Klebsiella aerogenes [9]): 32 µg/mL (≈ 70.8 µM)
MIC (Staphylococcus aureus [10]): 8 to 16 µg/mL (≈ 17.7 to 35.4 µM)
MIC (Staphylococcus aureus [11]): 8 to 16 µg/mL (≈ 17.7 to 35.4 µM)
MIC (Escherichia coli [12]): 16 to 64 µg/mL (≈ 35.4 to 142 µM)
MIC (Aeromonas hydrophila): > 256 µg/mL
MIC (Proteus vulgaris): 64 µg/mL (≈ 142 µM)
MIC (Escherichia coli [13]): 16 to 64 µg/mL (≈ 35.4 to 142 µM)
MIC (Escherichia coli [14]): 16 to 64 µg/mL (≈ 35.4 to 142 µM)
MIC [15]: 8 to 32 µg/mL (≈ 17.7 to 70.8 µM)
MIC (Enterococcus faecalis [16]): > 256 µg/mL
MIC (Escherichia coli [17]): 16 to 64 µg/mL (≈ 35.4 to 142 µM)
SMILES: OC[C@H]1O[C@H](Oc2cc(Cl)ccc2Oc2ccc(Cl)cc2Cl)[C@H](O)[C@@H](O)[C@H]1O
